Publication PMC5701743 (Nature, 2017)
Numbering of substitutions follows the chain as printed.

Each molecule was assayed against T1, Vrg4 Tyr114Phe (Y114F) (Saccharomyces cerevisiae, UniProt P40107, Y114F) (assay: IC50 curves, Vrg4 Tyr114Phe variant proteoliposomes). Settings: Tyr114Phe versus wild type.
T1 sequence (P40107 1-337 Y114F): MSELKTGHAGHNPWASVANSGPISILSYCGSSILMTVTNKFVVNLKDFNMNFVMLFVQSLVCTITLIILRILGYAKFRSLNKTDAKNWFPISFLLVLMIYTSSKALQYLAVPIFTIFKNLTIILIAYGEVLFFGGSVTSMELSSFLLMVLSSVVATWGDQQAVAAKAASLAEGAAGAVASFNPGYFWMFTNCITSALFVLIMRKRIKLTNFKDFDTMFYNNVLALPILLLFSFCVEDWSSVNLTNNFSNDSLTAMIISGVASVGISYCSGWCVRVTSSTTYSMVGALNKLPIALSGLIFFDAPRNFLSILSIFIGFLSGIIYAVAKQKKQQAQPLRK
Assay type: biochemical
Outline: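 Wild-type or mutant Vrg4 was purified in DM and reconstituted at 80:1 lipid:protein into yeast polar lipid proteoliposomes. Reconstituted protein was matched by SDS-PAGE densitometry. Liposomes were substrate-loaded by freeze-thaw and extrusion. Uptake was started by adding 4 μg protein equivalent to 50 μl buffer (20 mM Hepes pH 7.5, 50 mM KCl, 2 mM MgSO4) with 0.5 μM 3H-GMP, then filtered and counted. IC50 from curves, mean of three independent experiments, s.d.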

Row | Molecule | Affinity relative to wild type
1 | Nc1nc2c(ncn2[C@@H]2O[C@H](COP(=O)(O)O)[C@@H](O)[C@H]2O)c(=O)[nH]1 [GMP, guanine monophosphate] | reduced the affinity
2 | Nc1nc2c(ncn2[C@@H]2O[C@H](COP(=O)(O)OP(=O)(O)O[C@H]3O[C@H](CO)[C@@H](O)[C@H](O)[C@@H]3O)[C@@H](O)[C@H]2O)c(=O)[nH]1 [GDP-M, GDP-mannose] | reduced the affinity

The molecules below were run against T2, wild type Vrg4 (Saccharomyces cerevisiae, UniProt P40107) (assay: Competition / IC50 of 3H-GMP uptake into wild type Vrg4 proteoliposomes). Settings: competition assay, n=4.
T2 sequence (P40107 1-337): T1 sequence (P40107 1-337 Y114F) with F114Y
Assay type: biochemical

Row | Molecule | Competition of transport (recognition by the binding site)
3 | Nc1nc2c(ncn2[C@@H]2O[C@@H]3COP(=O)(O)O[C@H]3[C@H]2O)c(=O)[nH]1 [cyclic GMP] | very poorly recognised
4 | Nc1nc2c(ncn2[C@@H]2O[C@H](COP(=O)(O)OP(=O)(O)O)[C@@H](O)[C@H]2O)c(=O)[nH]1 [GDP] | can also compete
5 | Nc1nc2c(ncn2[C@@H]2O[C@H](COP(=O)(O)OP(=O)(O)O[C@H]3O[C@H](CO)[C@@H](O)[C@H](O)[C@H]3O)[C@@H](O)[C@H]2O)c(=O)[nH]1 [GTP-G, GDP-glucose] | can also compete
6 | C[C@@H]1O[C@H](OP(=O)(O)OP(=O)(O)OC[C@H]2O[C@@H](n3cnc4c(=O)[nH]c(N)nc43)[C@H](O)[C@@H]2O)[C@@H](O)[C@H](O)[C@@H]1O [GDP-F, GDP-fucose] | can also compete
7 | O=P(O)(O)OP(=O)(O)O [Pyrophosphate] | cannot inhibit
8 | Nc1nc2c(ncn2[C@@H]2O[C@H](CO)[C@@H](O)[C@H]2O)c(=O)[nH]1 [guanosine] | very poorly recognised
9 | Nc1nc2c(ncn2[C@@H]2O[C@H](COP(=O)(O)O)[C@@H](O)[C@H]2O)c(=O)[nH]1 [GMP, guanine monophosphate] | most effective competitors of transport
10 | Nc1nc2c(ncn2[C@@H]2O[C@H](COP(=O)(O)OP(=O)(O)O[C@H]3O[C@H](CO)[C@@H](O)[C@H](O)[C@@H]3O)[C@@H](O)[C@H]2O)c(=O)[nH]1 [GDP-M, GDP-mannose] | most effective competitors of transport

These molecules were tested against T3, Vrg4 (Saccharomyces cerevisiae, UniProt P40107) (assay: not given). Settings: internal substrate; 0.5 μM 3H-GMP outside.
T3 sequence (P40107 1-337): T1 sequence (P40107 1-337 Y114F) with F114Y
Assay type: biochemical
Outline: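 Yeast Vrg4-GFP-His was galactose-induced, IMAC-purified in DDM, and then in DM reconstituted by dilution into yeast polar lipid vesicles at 80:1 lipid:protein and dialysed. Internal substrate was loaded by six freeze-thaw cycles and 0.4 μm extrusion. 4 μg protein was added to 50 μl of 20 mM Hepes pH 7.5, 50 mM KCl, 2 mM MgSO4 with 0.5 μM 3H-GMP. Samples were filtered, washed with cold water and scintillation-counted. ≥4 repeats, mean ± S.D.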

Row | Molecule | Transport driven by substance inside the liposome
11 | Nc1ccn([C@@H]2O[C@H](COP(=O)(O)O)[C@@H](O)[C@H]2O)c(=O)n1 [CMP, cytosine monophosphate] | no significant transport
12 | Nc1ncnc2c1ncn2[C@@H]1O[C@H](COP(=O)(O)O)[C@@H](O)[C@H]1O [AMP, adenine monophosphate] | poor transport
13 | Nc1nc2c(ncn2[C@@H]2O[C@H](COP(=O)(O)OP(=O)(O)OP(=O)(O)O)[C@@H](O)[C@H]2O)c(=O)[nH]1 [GTP] | cannot be driven

What follows are molecules tested against GDP-mannose transporter Vrg4 (Saccharomyces cerevisiae) (UniProt P40107) (assay: crystal structure). Settings: not given.

Row | Molecule | stoichiometry N
14 | GDP-mannose transporter Vrg4 (from UniProt P40107 1-337) (natural protein) | 2
